From ChEMBL document CHEMBL2057133, “A 20S combined with a 22R configuration markedly increases both in vivo and in vitro biological activity of 1α,25-dihydroxy-22-methyl-2-methylene-19-norvitamin D3” (J Med Chem, 2012)
Calls of active or inactive are those of the source. The rule behind the calls is not given here.

Assays:
HL-60 [1] = experiment: Induction of human HL60 cell differentiation after 4 days by NBT reduction assay; format: functional; settings: HL-60, 96 h, read-out: ED50 (the source's name)
[2] = biological target: T1, Vitamin D3 receptor (Rattus norvegicus) (UniProt P13053); experiment: Activation of VDR-mediated 24-hydroxylase transcription in rat osteosarcoma cells after 16 hrs by luciferase reporter gene assay
T1 sequence (whole entry): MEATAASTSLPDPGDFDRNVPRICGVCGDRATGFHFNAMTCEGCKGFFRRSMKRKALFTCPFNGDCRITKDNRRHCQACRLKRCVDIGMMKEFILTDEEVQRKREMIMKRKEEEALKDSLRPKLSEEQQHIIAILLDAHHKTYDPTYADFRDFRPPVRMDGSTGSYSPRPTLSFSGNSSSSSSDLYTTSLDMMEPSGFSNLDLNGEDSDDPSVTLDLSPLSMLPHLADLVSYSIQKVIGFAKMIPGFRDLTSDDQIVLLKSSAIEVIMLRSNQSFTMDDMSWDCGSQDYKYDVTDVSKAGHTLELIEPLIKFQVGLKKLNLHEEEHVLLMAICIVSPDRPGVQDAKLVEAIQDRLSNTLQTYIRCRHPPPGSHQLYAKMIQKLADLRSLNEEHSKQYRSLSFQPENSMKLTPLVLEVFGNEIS

Vitamin D3 receptor = biological target: T2, Vitamin D3 receptor (Rattus norvegicus, UniProt P13053); experiment: Displacement of [3H]-1alpha,25(OH)2D3 from recombinant rat VDR after overnight incubation by scintillation counting
T2 sequence (P13053 whole entry): T1 sequence (whole entry)
Method in brief: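 Competition assay using full-length recombinant rat VDR with radiolabeled 1α,25-(OH)2D3 at 1 nM. Ki was derived from dose-response curves using a Kd of 0.2 nM. Run in duplicate on two separate occasions.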

Rattus norvegicus [3] = experiment: (§1) Calcium mobilization in vitamin-D deficient weanling Sprague-Dawley rat bone assessed as increase in serum calcium level at 32 to 35100 pmol, ip administered every 24 hrs for 4 consecutive days measured 24 hrs post last dose relative to vehicle treated control; format: functional, organism-based
Method in brief: (§2)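 Male weanling Sprague-Dawley rats were fed Diet 11 (0.47% Ca) + AEK oil for 1 week, then 0.02% Ca + AEK oil for 3 weeks, then 0.47% Ca for 1 week, then 0.02% Ca for 2 weeks. Dosing began in the last week on 0.02% Ca: four daily intraperitoneal doses. Serum calcium was measured in neck blood 24 h after the last dose and expressed as the difference from vehicle controls. Mean ± SEM of 6 values.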

HL-60 [4] = experiment: Ratio of 1alpha,25-(OH)2D3 ED50 to compound ED50 for induction of human HL60 cell differentiation; format: functional
Method in brief: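 HL-60 promyelocyte differentiation to monocytes was scored as the percentage of cells reducing nitro blue tetrazolium. ED50 is the concentration giving 50% maturation, from dose-response curves; the experiment was done twice in duplicate. The ratio is the average of 1α,25-(OH)2D3 ED50 over analogue ED50.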

Rattus norvegicus [5] = experiment: as §1, with “intestine” for “bone”, “serosal/mucosal” for “serum”, “dose by everted gut sac method” for “dose”; format: functional, organism-based
Rattus norvegicus [6] = experiment: Calcium mobilization in vitamin-D deficient weanling Sprague-Dawley rat bone assessed as increase in serum calcium level at 32 to 70200 pmol, ip administered every 24 hrs for 4 consecutive days measured 24 hrs post last dose relative to vehicle treated control; format: functional, organism-based; method in brief: as §2
Rattus norvegicus [7] = experiment: Calcium mobilization in vitamin-D deficient weanling Sprague-Dawley rat intestine assessed as increase in serosal/mucosal calcium level at 32 to 7020 pmol, ip administered every 24 hrs for 4 consecutive days measured 24 hrs post last dose by everted gut sac method relative to vehicle treated control; format: functional, organism-based
Rattus norvegicus [8] = experiment: Calcium mobilization in vitamin-D deficient weanling Sprague-Dawley rat bone assessed as increase in serum calcium level at 32 to 2340 pmol, ip administered every 24 hrs for 4 consecutive days measured 24 hrs post last dose relative to vehicle treated control; format: functional, organism-based; method in brief: as §2
Rattus norvegicus [9] = experiment: Calcium mobilization in vitamin-D deficient weanling Sprague-Dawley rat intestine assessed as increase in serosal/mucosal calcium level at 32 to 2340 pmol, ip administered every 24 hrs for 4 consecutive days measured 24 hrs post last dose by everted gut sac method relative to vehicle treated control; format: functional, organism-based

| SMILES | EC50 (HL-60 [1]) [nM] | ED50 [2] [nM] | Ki (Vitamin D3 receptor) [nM] | Activity (Rattus norvegicus [3]) | Ratio ED50 (HL-60 [4]) | Activity (Rattus norvegicus [5]) | Activity (Rattus norvegicus [6]) | Activity (Rattus norvegicus [7]) | Activity (Rattus norvegicus [8]) | Activity (Rattus norvegicus [9]) |
| --- | --- | --- | --- | --- | --- | --- | --- | --- | --- | --- |
| C=C1[C@H](O)CC(=C/C=C2\CCC[C@]3(C)[C@@H]([C@@H](C)CCCC(C)(C)O)CC[C@@H]23)C[C@H]1O [DP001] | 0.08 | 0.007 |  |  | 25 |  |  |  |  |  |
| C=C1[C@H](O)CC(=C/C=C2\CCC[C@]3(C)[C@@H]([C@@H](C)C(C)(C)CCC(C)(C)O)CC[C@@H]23)C[C@H]1O | 1 | 0.6 | 0.06 | inactive | 2 | inactive |  |  |  |  |
| C=C1[C@H](O)CC(=C/C=C2\CCC[C@]3(C)[C@@H]([C@H](C)C(C)(C)CCC(C)(C)O)CC[C@@H]23)C[C@H]1O | 0.9 | 0.03 | 0.02 | inactive | 2.2 | inactive |  |  |  |  |
| C=C1/C(=C\C=C2/CCC[C@]3(C)[C@@H]([C@H](C)CCCC(C)(C)O)CC[C@@H]23)C[C@@H](O)C[C@@H]1O |  |  |  |  |  |  | Active | Active |  |  |
| C=C1[C@H](O)CC(=C/C=C2\CCC[C@]3(C)[C@@H]([C@@H](C)[C@H](C)CCC(C)(C)O)CC[C@@H]23)C[C@H]1O | 0.02 | 0.007 | 0.04 |  | 100 |  |  |  | Active | Active |

Continued by falling EC50 (HL-60 [1]), values first:

| EC50 (HL-60 [1]) [nM] | ED50 [2] [nM] | Ki (Vitamin D3 receptor) [nM] | SMILES | Activity (Rattus norvegicus [3]) | Ratio ED50 (HL-60 [4]) | Activity (Rattus norvegicus [5]) | Activity (Rattus norvegicus [6]) | Activity (Rattus norvegicus [7]) | Activity (Rattus norvegicus [8]) | Activity (Rattus norvegicus [9]) |
| --- | --- | --- | --- | --- | --- | --- | --- | --- | --- | --- |
| 20 | 4 | 10 | C=C1[C@H](O)CC(=C/C=C2\CCC[C@]3(C)[C@@H]([C@@H](C)[C@@H](C)CCC(C)(C)O)CC[C@@H]23)C[C@H]1O | Active | 0.1 | Active |  |  |  |  |
| 10 | 5 | 0.2 | C=C1[C@H](O)CC(=C/C=C2\CCC[C@]3(C)[C@@H]([C@H](C)[C@H](C)CCC(C)(C)O)CC[C@@H]23)C[C@H]1O | Active | 0.2 | Active |  |  |  |  |
| 0.9 | 0.2 | 0.1 | C=C1[C@H](O)CC(=C/C=C2\CCC[C@]3(C)[C@@H]([C@H](C)[C@@H](C)CCC(C)(C)O)CC[C@@H]23)C[C@H]1O | inactive | 2.2 | inactive |  |  |  |  |
